# Measured values of several laboratories.
# Lines come from different studies, so protocols differ. pEC50, pIC50: −log10 of the molar value.
SMILES,target or system,assay,system,setting,endpoint,value
CC(C)(C)C1=CC(=NNc2ccc(C#N)cc2)C=C(C(C)(C)C)C1=O,Toxoplasma gondii,"parasite growth, fluorescence",,"5 days, intracellular",pIC50,5.42
CCN(CC)CCNC(=O)c1c(C)[nH]c(/C=C2\C(=O)Nc3ccc(F)cc32)c1C,ZR75,cell growth or viability,,30 µM,inhibition,90.7%
Nc1ccc(S(=O)(=O)Nc2ncccn2)cc1,Toxoplasma gondii,parasite growth,human Fibroblast,intracellular,pIC50,4.56
Cc1ccc(C(CS(=O)(=O)c2ccccc2)=NNC2=NC(=O)C(=NNc3ccccc3)S2)cc1,WM 266-4,"cell growth or viability, MTT",,"25 µM, 48 h",viability,41.2%
C[C@@H](c1ncncc1F)[C@](O)(Cn1cncn1)c1ccc(F)cc1F,Acanthamoeba castellanii,"parasite growth, resazurin",,96 h,pIC50,5.57
COc1cc2ncnc(NN=C3C(=O)Nc4ccc(F)cc43)c2cc1OC,ZR75,cell growth or viability,,10 µM,inhibition,19.2%
Cc1ncc([N+](=O)[O-])n1CCO,Lacticaseibacillus casei,"microbial growth, agar dilution",,48 h,MIC,> 16 µg/mL
Cc1ccc(C(CS(=O)(=O)c2ccccc2)=NNc2nc(C)c(N=Nc3cccc(C)c3)s2)cc1,WM 266-4,"cell growth or viability, MTT",,"6.3 µM, 48 h",viability,46.7%
COc1ccc(-c2nc(NN=C3C(=O)Nc4ccccc43)c3ccccc3n2)cc1OC,ZR75,cell growth or viability,,30 µM,inhibition,54.9%
NC(=S)NN=C(CS(=O)(=O)c1ccccc1)c1ccc(F)cc1,WM 266-4,"cell growth or viability, MTT",,"25 µM, 48 h",viability,31.3%
O=c1[nH]c(NCc2ccc(Cl)c(Cl)c2)nc2ncn(CCN3CCOCC3)c12,Lacticaseibacillus casei,"microbial growth, agar dilution",,48 h,MIC,16 µg/mL
Cc1ccc(C(CS(=O)(=O)c2ccccc2)=NN=C2N=C(c3ccc(Br)cc3)CS2)cc1,WM 266-4,"cell growth or viability, MTT",,"100 µM, 48 h",viability,31.7%
NC(=O)c1cccnc1,,"tissue relaxation, agonist",rat,,pEC50,~3.00
